Screening data: PubChem BioAssay, several laboratories
The list is not random: actives were taken first. Their share in the collection is about 3.5%.
STAT3 activator = STAT3 signaling activation; U3A cells, IL-6 STAT3-luciferase reporter, luminescence; 100% = signal with IL-6 EC80 alone; activation (% of control), % at 5.6 µM; 190,000 tested, 0.91% active; AID 871;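 active = activation above the screen-wide mean of compound activation plus 3 SD, cut at about 130% in these data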;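 also: 0% = background luminescence of wells with medium and substrate only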
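Material: STAT3-luciferase reporter U3A cells. Controls: IL-6-treated wells, 100% activation. Read-out: % activation versus median of IL-6-stimulated wells. Probe or stimulus: IL-6 stimulus at 33 ng/mL final. Timing: compound 1 h, then IL-6 6 h at 37 °C. Signal: reporter luminescence signal.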
FXIIa inh = inhibitors of human coagulation factor XIIa; P00748; 220,000 tested, 0.3% active; AID 800; purified FXIIa, Boc-QGR-AMC fluorogenic substrate, 2 h; inhibition, % at 5 µM; in the data active = inhibition above about 40%;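 also: 0% = enzyme with no compound and 100% = blank without enzyme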
Target sequence (P00748 20-372 limits assumed): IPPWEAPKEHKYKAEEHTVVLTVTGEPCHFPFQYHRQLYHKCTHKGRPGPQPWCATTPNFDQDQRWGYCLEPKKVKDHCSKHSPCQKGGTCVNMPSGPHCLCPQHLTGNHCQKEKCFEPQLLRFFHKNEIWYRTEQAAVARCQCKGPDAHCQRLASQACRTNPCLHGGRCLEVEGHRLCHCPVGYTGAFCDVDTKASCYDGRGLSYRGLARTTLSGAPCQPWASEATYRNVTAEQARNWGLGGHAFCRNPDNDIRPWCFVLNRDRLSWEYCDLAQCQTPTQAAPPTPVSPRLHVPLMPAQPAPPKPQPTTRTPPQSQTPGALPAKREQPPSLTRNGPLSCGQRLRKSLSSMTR
Target sequence (P00748 373-615 limits assumed): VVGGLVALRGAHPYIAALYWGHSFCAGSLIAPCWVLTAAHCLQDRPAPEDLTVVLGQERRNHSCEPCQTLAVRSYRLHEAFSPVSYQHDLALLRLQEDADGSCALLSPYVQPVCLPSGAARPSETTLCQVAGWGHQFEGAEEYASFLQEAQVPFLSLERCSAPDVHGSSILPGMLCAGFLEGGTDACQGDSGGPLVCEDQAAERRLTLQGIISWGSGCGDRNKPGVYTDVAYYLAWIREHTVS
FXIa inh = blocks human coagulation factor XIa protease activity; purified FXIa, Boc-Glu-Ala-Arg-AMC fluorogenic substrate; inhibition, % at 5 µM; 220,000 tested, 0.14% active; AID 798;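 active = inhibition of at least 40%; inactive = inhibition below 40%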;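 also: fluorescence of freed AMC excited at 355 nm; 0% = enzyme without compound and 100% = no enzyme blank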
thrombin 1536 = thrombin (human) inhibition. alpha-thrombin, Boc-VPR-AMC fluorogenic substrate cleavage. inhibition, % at 5 µM. 220,000 tested, 0.26% active. P00734;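 active = inhibition at or above 40%; inactive = inhibition below 40%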;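 also: 0% = enzyme with no compound and 100% = wells without enzyme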
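Material: human alpha-thrombin protein; Also added: Boc-VPR-AMC substrate, 15 µM final; Timing: enzyme reaction carried out at room temperature; Signal: fluorescence, ex 355 nm, em 460 nm; Measure: % inhibition of thrombin; Controls: enzyme without compound as high, wells lacking enzyme as low.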
AHR activator = activates the human aryl hydrocarbon receptor | AHR-responsive luciferase reporter cells, luminescence | AID 2796 | activation, % at 5 µM | 320,000 tested, 2.5% active | P35869; in the data active = activation above about 47%;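 also: 0% = vehicle wells and 100% = reference agonist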
hK5 inh = inhibitors of human kallikrein 5 | 210,000 tested, 0.59% active | recombinant hK5, fluorogenic AMC substrate cleavage | inhibition, % at 5 µM | Q9Y337 | AID 873;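 active = inhibition of 40% or more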;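 also: 0% = enzyme controls without compound and 100% = no-enzyme blanks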
Numbers without * were called inactive; · = no result shown.

SMILES	STAT3 activator	FXIIa inh	FXIa inh	thrombin 1536	AHR activator	hK5 inh
CCCc1cc(-c2nc(-c3ccc(Cl)cc3)cs2)ccn1	92	20	30	2	14	-11
CSc1ccccc1NC(=O)C(=O)c1c[nH]c2ccccc12	129	10	2	-1	48*	16
Cc1nn(-c2ccccc2)c2sc(C(=O)NNC(=O)COc3ccccc3)cc12	104	4	-17	-2	58*	-22
COc1cc([N+](=O)[O-])cc(/C=N/NC(=O)CSc2ccccn2)c1O	·	5	1	-5	2	-13
Cc1sc2nc(CSc3nnnn3-c3ccc(Cl)cc3)[nH]c(=O)c2c1C	100	2	2	-9	51*	4
COCCn1c(SCC(=O)Nc2cc(C)on2)nnc1C(C)C	·	·	·	·	2	·
CC(C)c1ccc(O)c(NC(=S)NC(=O)c2ccc3c(c2)OCO3)c1	·	·	·	·	22	·
Cc1ccccc1CN1CCC(CNC(=O)C2CCCN(c3ncnc4c3nc3n4CCCCC3)C2)CC1 (stereo unspecified)	·	·	·	·	2	·
O=S(=O)(Nc1c(O)ccc2ccccc12)c1ccccc1	·	·	·	·	54*	·
CC(=O)NCc1ccc(S(=O)(=O)NC(C(=O)O)C(C)C)cc1 (stereo unspecified)	106	12	3	-5	1	4
COc1ccc(CCNC(=O)C2CCC(CNS(=O)(=O)c3ccccc3)CC2)cc1OC (stereo unspecified)	99	26	29	53*	1	21
C[n+]1c2n(c3ccccc31)N=C(c1ccc(-c3ccccc3)cc1)CS2	46	6	1	-4	53*	2
COc1ccc(/C(C)=N/Nc2ccc(C(=O)O)cc2)c(OC)c1	99	14	5	-10	-1	-18
COc1ccc(-c2csc(CCN3N=C(C)CC3=O)n2)cc1	106	7	1	2	2	4
S=c1[nH]nc(-c2cc(-c3ccco3)[nH]n2)n1-c1ccccc1Cl	107	-6	2	-14	6	-4
CCCc1cc(=O)oc2cc(C)cc(OCC(=O)NCc3ccccn3)c12	·	·	·	·	17	·
CCn1cc(C(=O)NCc2ccc3c(c2)OCO3)c(=O)c2cc(S(=O)(=O)N(C)C)ccc21	105	12	5	55*	3	-10
COc1cc(/C=C/c2ccc3cccc(OC)c3n2)c(O)c([N+](=O)[O-])c1	93	5	-4	-5	12	-3
CC(C)C(NC(=O)C(Cc1ccccc1)NC(=O)OCc1ccccc1)C(=O)O (stereo unspecified)	96	24	47*	3	1	21
CC(C)Oc1ccccc1/C=N/Nc1ccccc1[N+](=O)[O-]	111	10	7	2	55*	-8
Cc1nc(NCCCn2ccnc2)c2ccccc2n1	110	9	4	-5	57*	-8
Cc1ccc(-c2csc(NS(=O)(=O)c3cccc(F)c3)n2)o1	·	·	·	·	7	·
Cn1cc(C(=O)C(=O)N2CCc3ccccc32)c2ccccc21	·	·	·	·	63*	·
CC1CCCN(S(=O)(=O)c2cccc(C(=O)OCC(=O)N(C)Cc3c(F)cccc3Cl)c2)C1 (stereo unspecified)	·	·	·	·	0	·
COc1ccc(-c2ccc([C@H]3[C@@H]4C=CCC[C@@]4(C)C(=O)N3Cc3ccccc3)c(F)c2)cc1	·	3	0	-4	-1	1
SMILES	STAT3 activator	FXIIa inh	FXIa inh	thrombin 1536	AHR activator	hK5 inh
Cc1ccc2nc(NC(=O)C3CCCN(S(=O)(=O)c4cccc5nsnc45)C3)sc2c1 (stereo unspecified)	91	45*	17	15	-2	31
O=c1[nH]c(/C=C/c2ccccn2)nc2ccccc12	·	·	·	·	15	·
Cc1ccc(/C=N/NC(=O)c2ccoc2C)s1	109	6	-6	-6	56*	-8
Cc1c(C(=O)N2CCc3ccccc3C2)oc2ccccc12	·	·	·	·	59*	·
Cc1ccccc1OCC(=O)Nc1sc2c(c1C#N)CC(C)(C)NC2(C)C	·	·	·	·	2	·
Cc1cc(/C=C2/NC(=O)N(Cc3ccccc3F)C2=O)c(C)n1-c1ccccn1	131	6	-2	-3	43	-12
CCC(=O)N1CCN=C1SCc1ccccc1	92	29	11	14	-2	41*
O=C(c1ccccc1)n1nc(-c2ccccc2)nc1NCc1ccco1	104	10	-1	73*	5	15
CCN1CCN(C(=O)c2sc3ncnc(N4CCc5ccccc5C4)c3c2C)CC1	98	8	1	11	49*	-6
COc1ccc(C)cc1NC(=O)NNC(=O)C1CCC(C(C)(C)C)CC1 (stereo unspecified)	108	3	-1	-4	3	·
Cc1nnc(NC(=O)c2oc3ccccc3c2C)s1	·	·	·	·	62*	·
O=C(Nc1ccc(F)cc1)c1cc(-c2ccncc2)nc2c(Cl)cccc12	·	·	·	·	69*	·
C/C(=N\NC(=O)Cn1nc(C)cc1C)c1ccc([N+](=O)[O-])cc1	·	2	-5	-8	0	-1
Cc1cc(-c2nnc3n2N=C(c2ccc(-c4ccccc4)cc2)CS3)n[nH]1	91	3	-3	3	23	0
COc1ccc(N=Nc2ccc3ccccc3c2)c(O)c1	·	·	·	·	49*	·
C(=N\Nc1nc2ccccc2[nH]1)/c1cccs1	97	9	2	3	74*	-9
CCOC(=O)N1CCN(C(=O)c2cnn3c(C)c(Cc4ccc(C)cc4)c(C)nc23)CC1	83	21	4	10	0	63*
O=C(Nc1ccc(Cl)cc1)Nc1ccccn1	·	·	·	·	50*	·
COc1ccc(C2=NN(C(C#N)c3ccc(OC)cc3)C(c3ccccc3)C2)cc1 (stereo unspecified)	100	9	0	-7	54*	-1
N#Cc1cn(CCOc2ccccc2F)c2ccccc12	99	10	14	7	49*	21
COc1ccc(/C=N/Nc2cc(C)nc(N3CCOCC3)n2)cc1OC	·	8	2	-8	50*	1
COc1ccc(CCNC(=O)CCN2C(=O)COc3ccc(C)cc32)cc1OC	96	18	8	0	-2	4
COCCCNc1nc2c(-c3cccc(C)c3)nnn2c2ccccc12	99	1	9	-5	49*	-7
O=C(NN=C1CCCC1)c1cc(-c2ccccc2)n[nH]1	100	11	4	-6	23	-16
COc1cc(-c2nnc(SCC(=O)NC3CCS(=O)(=O)C3)o2)cc(OC)c1OC (stereo unspecified)	100	11	0	-5	2	3
Cc1ccc(NC(=O)CCC(=O)c2cccs2)c(O)c1	·	8	0	0	7	1
COc1ccc(-n2c(SCC(=O)Nc3ccc(C(N)=O)cc3)nc3c([nH]c4ccccc43)c2=O)cc1OC	·	·	·	·	17	·
